Rad51 HR inh = Rad51 (human) homologous recombination inhibition; Q06609; hRad51 DNA strand exchange, fluorescence dequenching; inhibition, % at 10 µM; hit rate 0.085% among 200,000; AID 1385;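 active = inhibition above 40% at the single screening dose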;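 also: 0% = DMSO control wells and 100% = blanks with heterologous ssDNA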
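Test system – preformed human Rad51 ssDNA filaments · Reagent – Donor/quencher-labelled 47-bp dsDNA substrate · Incubation – 37 °C 15-min filament assembly, 30-min compound preincubation, 15-min exchange · Signal – FRET fluorescence dequenching, excitation 485 nm, emission 520 nm · Read-out – percent inhibition from fluorescence, normalised to plate control and blank means · Benchmarks – plate control and blank wells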
PMI act satM6P = activators of human phosphomannose isomerase at near-saturating mannose 6-phosphate | AID 1216 | P34949 | hit rate 0.34% among 190,000 | coupled PMI enzyme assay, resazurin fluorescence, 20 min; stronger effect = higher value; 1 = untreated enzyme, 0 = substrate-free blank | activation factor at 20 µM;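 active = activation factor of 2 or more at 20 µM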
Target sequence (P34949 whole entry, looked up): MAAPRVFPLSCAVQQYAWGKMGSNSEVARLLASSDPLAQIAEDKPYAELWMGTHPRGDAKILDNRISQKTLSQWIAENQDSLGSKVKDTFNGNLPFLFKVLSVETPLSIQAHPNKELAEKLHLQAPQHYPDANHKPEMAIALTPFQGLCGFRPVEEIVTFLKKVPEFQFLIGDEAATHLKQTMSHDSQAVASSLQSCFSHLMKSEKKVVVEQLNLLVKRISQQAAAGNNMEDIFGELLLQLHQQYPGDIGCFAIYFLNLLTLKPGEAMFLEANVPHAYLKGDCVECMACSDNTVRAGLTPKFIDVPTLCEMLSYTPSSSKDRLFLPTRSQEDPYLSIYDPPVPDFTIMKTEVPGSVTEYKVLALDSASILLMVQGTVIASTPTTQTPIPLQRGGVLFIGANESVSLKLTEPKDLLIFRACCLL
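Test system – human PMI in coupled enzyme assay · Timing – 20 min incubation at room temperature · Detection – Diaphorase-driven resazurin-to-resorufin fluorescence, excitation 544, emission 590 nm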
Calpain2 inh = blocks pig calpain II enzyme activity. purified calpain II, fluorogenic peptide substrate, 30 min. AID 1236. hit rate 0.37% among 220,000. inhibition, % at 16 µM;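 active = inhibition above about 50%, limit read from the data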
PMI act = activators of human phosphomannose isomerase | purified human PMI, coupled resazurin fluorescence, 20 min; stronger effect = higher value; 1 = vehicle control, 0 substrate-free wells | activation factor at 20 µM | hit rate 0.005% among 190,000 | AID 1214;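 active = activation factor of 2 or more at 20 µM, relative to plate controls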
WT yeast gro inh = growth inhibition of WT yeast, mitochondrial fusion screen; hit rate 2.1% among 190,000; inhibition, % at 10 µM; mitochondrial fusion phenotypic screen, WT strain; in the data active = inhibition above about 58%; tested in S. cerevisiae
L major viab = Leishmania major promastigote growth inhibition; AID 1063; Leishmania major promastigotes, resazurin fluorescence viability; inhibition, % at 10 µM; hit rate 9% among 200,000; in the data active = inhibition above about 50%;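 also: promastigotes grown with compound for 44 hours at 28 °C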
Lmaj promast 1uM = L. major promastigote growth inhibition, 1 uM repeat; shares compounds with L major viab; resazurin fluorescence, 48 h; inhibition, % at 1 µM; hit rate 13% among 1,100; AID 1258;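 active = inhibition above about 50% in both repeat tests, limit read from the data; inconclusive = one repeat under the set limit, the other over it; inactive = both repeats under the set limit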
An asterisk follows results filed as active; i = inactive; ? = inconclusive; / = no result given. Only some compounds are listed: those with a hit (about 9.8% of all), similar ones and a draw of the others.

SMILES	Rad51 HR inh	PMI act satM6P	Calpain2 inh	PMI act	WT yeast gro inh	L major viab	Lmaj promast 1uM
O=S(=O)(CC(CN1CCCCC1)N1CCCCC1)c1ccc2ccccc2c1 (stereo not drawn)	-6	1	-18	1	-28	99*	?
Nc1nn(-c2cccc(F)n2)cc1-c1ccccc1	6	1	24	1.1	13	0	/
Cc1nn(-c2ccccc2)c(N)c1C(O)(C(F)(F)F)C(F)(F)F	-4	1	22	0.9	7	98*	-1
COc1ccc(-c2cc(C(=O)OCC(=O)N(C)C3CCS(=O)(=O)C3)c3ccccc3n2)cc1OC (stereo not drawn)	9	1	-8	1	5	-2	/
CCCCCCCCCCCCCCCC[n+]1cccc(C(=O)N(CC)CC)c1	14	1.1	34	1	98	100*	79*
CCOC(=O)Cc1csc(NC(=S)NC(=O)c2ccccc2)n1	/	1	14	0.8	23	-7	/
CCOc1ccccc1NC(=O)C(=O)N/N=C/c1cc(Br)ccc1O	4	1.1	-45	1.1	-4	100*	-38
COC(=O)C(Cc1ccc(OC(=O)c2ccc(Cl)cc2)cc1)N1Cc2ccccc2C1=O (stereo not drawn)	1	1	31	1	54	-6	/
COc1cc(/C=N/Nc2ccc(C(=O)O)cc2)cc(OC)c1OC	8	/	-9	/	/	/	/
Cc1ccc(S(=O)(=O)NC(C)(C)CSc2nnc(Nc3ccccc3)s2)cc1	6	0.9	32	0.8	-11	100*	-6
COc1ccc(NC(=O)CN2CCN(c3nc(-c4cccc(OC)c4)cs3)CC2)cc1	-3	1	11	1	24	6	/
Cc1ccccc1NS(=O)(=O)c1cc(C(=O)NCc2ccco2)ccc1C	0	1	10	0.9	-16	59*	-11
O=c1[nH]c2cc3c(cc2cc1C(c1nnnn1CC1CCCO1)N1CCCCCC1)OCCO3 (stereo not drawn)	/	1.3	-26	1.1	-12	-2	/
COc1ccc(C2C(C(=O)c3ccccc3)N3c4ccccc4C=CC3C2[N+](=O)[O-])cc1 (stereo not drawn)	-78	1.1	-89	1.5	12	44	/
CNc1ncc(C(=O)c2ccc(Br)cc2)s1	7	1	12	1.1	14	2	/
CCOc1ccc(-n2c(SCC(N)=O)nc3c([nH]c4ccccc43)c2=O)cc1	-1	0.9	7	0.9	13	68*	2
Cc1cccc(NC2=NC(C)(C)N=C(N)N2)c1	0	1	-29	1	-7	-3	/
COCCCn1[nH]c2c3c(ccc2c1=O)C(=O)c1ccccc1C3=O	4	0.9	4	0.9	14	94*	7
O=C(c1ccccc1)c1ccc(Sc2ccc([N+](=O)[O-])cc2)cc1	-18	/	22	/	/	/	/
COc1ccc(C2=NN(c3nc4ccccc4s3)C(=O)/C2=C\N(C)C)cc1	-8	1	-4	1.2	4	54*	-18
COc1cccc(C(=O)NC2CCN(C(=O)N3c4ccccc4Sc4ccccc43)CC2)c1	10	0.9	40	0.9	53	71*	-3
Clc1ccc(-c2nc(NCCCN3CCOCC3)c3ccccc3n2)cc1	/	/	7	/	/	/	/
Cc1nnc(C)c2c(C)n(C(c3ccccc3)c3ccccc3)c(C)c12	1	0.9	-103	0.9	52	100*	-11
CN1CCN2c3ncccc3Cc3ccccc3C2C1 (stereo not drawn)	-7	/	/	/	/	/	/
COC(=O)c1ccc2c(c1)C(C)(C)C(/C=C/c1ccc(OC)c(OC)c1OC)=[N+]2C	7	0.9	i	0.1	11	101*	101*
SMILES	Rad51 HR inh	PMI act satM6P	Calpain2 inh	PMI act	WT yeast gro inh	L major viab	Lmaj promast 1uM
CCOC(=O)c1sc(NC(C)=O)c(C(=O)OCC)c1C	-3	0.9	6	0.9	11	-1	/
O=C(c1cccc(Br)c1)c1cn(-c2ccccc2)nc1C(=O)c1ccccc1	/	0.9	22	0.9	0	88*	7
CCC(C)c1ccc(S(=O)(=O)N2CCN(C(C)CC(=O)O)CC2)cc1 (stereo not drawn)	-8	1	16	1.1	7	48	/
O=C(/C=C/c1ccco1)Oc1cccc2cccnc12	2	/	-1	/	/	/	/
C(=N\Nc1nc2ccccc2[nH]1)/c1ccccn1	0	1.3	-92	1.3	67*	100*	-8
COCCCC/C(=N\OCCN)c1ccc(C(F)(F)F)cc1	-12	1	25	1	28	80*	-1
O=C(CN1CCc2ccccc2C1)N1CCN(S(=O)(=O)c2ccccc2)CC1	-39	0.9	7	0.8	-5	90*	31
COc1cc2c(cc1Cl)C(=O)C(F)(c1ccccc1)C(=O)N2 (stereo not drawn)	-10	/	-9	/	/	/	/
Cc1ccc(NC(=O)O/N=C2\CCCCC2c2ccc([N+](=O)[O-])cc2[N+](=O)[O-])cc1 (stereo not drawn)	/	0.9	-63	0.9	4	99*	15
O=C(NCc1cccc(Br)c1)C1CC(c2ccccc2[N+](=O)[O-])=NO1 (stereo not drawn)	-10	/	/	/	/	/	/
CSCCC(NC(=O)c1cccc([N+](=O)[O-])c1)C(=O)O (stereo not drawn)	/	1.1	11	1	12	79*	-2
Nc1nc(NC(=O)c2ccccc2)nn1-c1ccccc1	/	1.1	0	1.1	-10	-3	/
NCC12CC3CC(C1)CC(c1ccc(Cl)cc1)(C3)C2	-3	1	-32	1	73*	100*	94*
c1ccc2c(-c3c[nH]c4ccccc34)c3ccccc3nc2c1	/	0.8	-12	0.8	79*	55*	47
Cc1ccn2cc(C34CC5CC(CC(C5)C3)C4)nc2c1	-13	1	-29	0.9	22	60*	21
CCCCCCCCCCCCCCCC[n+]1ccc(/C=N/O)cc1	9	1.2	29	1.1	98*	100*	101*
Cc1cccc(C)c1-n1nnnc1C1(Nc2ccccc2)CCCCC1	/	0.9	33	0.9	73*	100*	-11
c1cncc(C2Nc3ccccc3-c3nc4ccccc4n32)c1 (stereo not drawn)	3	1	-414	1	18	86*	?
COc1ccccc1NC(=O)Cn1nc(Cc2cccnc2)c2ccccc2c1=O	2	/	8	/	/	/	/
CC(=O)N1CCCc2cc(S(=O)(=O)N(C)CCC#N)ccc21	8	1	9	1	/	-5	/
COc1ccc(-c2csc3nc(C)nc(N4CCN(C(C)=O)CC4)c23)cc1OC	5	0.9	-11	0.8	2	7	/
CC1(CCc2ccccc2)NC(=S)N(c2ccccc2)N1 (stereo not drawn)	7	2.8*	-13	1.5	9	70*	-11
Cc1ccc(NC2=C(Cl)C(=O)c3ccccc3C2=O)cc1	-7	0.6	18	1	15	9	/
